Laboratory results: paper PMC6217806 (European journal of medicinal chemistry, 2018)

Assays:
Assay type in all cases: cell-based
HIV-1 NL4-3 Nanoluc-sec = conditions: for SI, selectivity index, calculated as CC50/EC50: CC50 (MT4) / EC50 (HIV-1 in MT4)
[1] = CytoTox-Glo cytotoxicity assay in MT4 cells; conditions: human
[2] = system: T cell latent HIV-1 model JLat-A2; assay: FACS analysis of GFP-expressing J-Lat; conditions: JLat-A2, 10 and 50 nM, 72 h
Method in brief: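 J-Lat (A2) latently infected cells at 1×10⁶ cells/well, incubated with test compounds at various concentrations, 37 °C, 72 h. GFP-expressing cells scored by flow cytometry.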

[3] = Cytotoxicity against U937 cell; conditions: human, U937 cells
Method in brief: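 Cells cultured 3 days with test compound over a concentration range. Viability read by CytoTox-Glo cytotoxicity assay per manufacturer's protocol, same method as for MT4 cells. CC50 taken as the concentration giving 50% reduction in cell viability.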

SMILES | SI, selectivity index, calculated as CC50/EC50 (HIV-1 NL4-3 Nanoluc-sec) | other results
CC1=C[C@@H]2C(=O)[C@]3(C=C(C)[C@H](O)[C@@]3(O)[C@@H]1OC(=O)c1ccccc1)[C@H](C)C[C@@H]1[C@H]2C1(C)C [Compound 1, 5-O-benzoyl-20-deoxyingenol] | >216 | 
CC1=C[C@@H]2C(=O)[C@]3(C=C(C)[C@H](OC(=O)c4ccccc4)[C@@]3(O)[C@@H]1O)[C@H](C)C[C@@H]1[C@H]2C1(C)C [Compound 2, 3-O-benzoyl-20-deoxyingenol] | >302 | 
CC(=O)O[C@H]1C(C)=C[C@]23C(=O)[C@@H](C=C(C)[C@@H](OC(=O)c4ccccc4)[C@]12O)[C@H]1[C@@H](C[C@H]3C)C1(C)C [Compound 3, kansuiphorin C] | >23 | 
CC(=O)OCC1=C[C@@H]2C(=O)[C@]3(C=C(C)[C@H](O)[C@@]3(O)[C@@H]1O)[C@H](C)C[C@@H]1[C@H]2C1(C)C [Compound 4, ingenol monoacetate] | >10 | 
CCCCCCCCCCCC(=O)O[C@@]12C[C@@H](C)[C@]34C=C(C)[C@H](OC(=O)C(C)C(C)C)[C@@]3(O)[C@H](O)C(CO)=C[C@H](C4=O)[C@@H]1C2(C)C (some centres unmarked) [Compound 5, 3-O-(2,3-dimethylbutanoyl)-13-O-dodecanoylingenol] | >7500 | 
C=C1[C@H](OC(=O)c2ccccc2)[C@H]2[C@@H](OC(C)=O)[C@](C)(O)[C@H](OC(C)=O)[C@]2(O)C(=O)[C@@H](C)[C@H]2O[C@@H]2C(C)(C)C(=O)[C@H](O)[C@H]1OC(=O)c1ccccc1 [Compound 7, kansuinin C] |  | anti-HIV activity (HIV-1 NL4-3 Nanoluc-sec; jatrophane diterpenoids isolated from E3-fraction): no anti-HIV activity
CCCCCCCCCCCC(=O)O[C@@]12C[C@@H](C)[C@]34C=C(C)[C@H](O)[C@@]3(O)[C@H](O)C(CO)=C[C@H](C4=O)[C@@H]1C2(C)C [Compound 11, 13-oxyingenol-13-dodecanoate] | >273 | 
COc1ccc(C(=O)O[C@H]2C(C)=C[C@]34C(=O)[C@@H](C=C(C)[C@@H](O)[C@]23O)[C@H]2[C@@H](C[C@H]4C)C2(C)C)cc1 [Compound 12a, 3-(p-Methoxybenzoyl)-20-deoxyingenol] | >64 | 
COc1ccc(C(=O)O[C@@H]2C(C)=C[C@@H]3C(=O)[C@]4(C=C(C)[C@H](O)[C@@]24O)[C@H](C)C[C@@H]2[C@H]3C2(C)C)cc1 [Compound 12b, 5-(p-methoxybenzoyl)-20-deoxyingenol] | >20 | 
CC1=C[C@@H]2C(=O)[C@]3(C=C(C)[C@H](OC(=O)/C=C/c4ccccc4)[C@@]3(O)[C@@H]1O)[C@H](C)C[C@@H]1[C@H]2C1(C)C [Compound 13a, 3-(trans-Cinnamoyl)-20-deoxyingenol] | >45 | 
CC1=C[C@@H]2C(=O)[C@]3(C=C(C)[C@H](O)[C@@]3(O)[C@@H]1OC(=O)/C=C/c1ccccc1)[C@H](C)C[C@@H]1[C@H]2C1(C)C [Compound 13b, 5-(trans-cinnamoyl)-20-deoxyingenol] | >22 | 
CC1=C[C@@H]2C(=O)[C@]3(C=C(C)[C@H](OC(=O)c4ccc5ccccc5c4)[C@@]3(O)[C@@H]1O)[C@H](C)C[C@@H]1[C@H]2C1(C)C [Compound 14a, 3-(2-Naphthoyl)-20-deoxyingenol] | >543 | 
C/C=C/C(=O)O[C@H]1C(C)=C[C@]23C(=O)[C@@H](C=C(C)[C@@H](O)[C@]12O)[C@H]1[C@@H](C[C@H]3C)C1(C)C [Compound 15a, 3-Crotonoyl-20-deoxyingenol] | >17 | 
C/C=C/C(=O)O[C@@H]1C(C)=C[C@@H]2C(=O)[C@]3(C=C(C)[C@H](O)[C@@]13O)[C@H](C)C[C@@H]1[C@H]2C1(C)C [Compound 15b, 5-crotonoyl-20-deoxyingenol] | >16 | 
C/C=C(\C)C(=O)O[C@H]1C(C)=C[C@]23C(=O)[C@@H](C=C(C)[C@@H](O)[C@]12O)[C@H]1[C@@H](C[C@H]3C)C1(C)C [Compound 16, 3-Tigloyl-20-deoxyingenol] | >46 | CC50 at 3 days [1]: > 9.7 µM
C/C=C(/C)C(=O)O[C@H]1C(C)=C[C@]23C(=O)[C@@H](C=C(C)[C@@H](O)[C@]12O)[C@H]1[C@@H](C[C@H]3C)C1(C)C [Compound 17, 3-angeloyl-20-deoxyingenol] | >22.8 | 
CCCCCCCC(=O)O[C@H]1C(C)=C[C@]23C(=O)[C@@H](C=C(C)[C@@H](O)[C@]12O)[C@H]1[C@@H](C[C@H]3C)C1(C)C [Compound 18, 3-Octanoyl-20-deoxyingenol] | >59.9 | 
C/C=C(/C)C(=O)O[C@H]1C(C)=C[C@]23C(=O)[C@@H](C=C(CO)[C@@H](O)[C@]12O)[C@H]1[C@@H](C[C@H]3C)C1(C)C [Compound 22, 3-Angeloylingenol] | >2067 | activation of green fluorescent protein (GFP) expression [2]: comparable potency
CC1=C[C@]23C(=O)[C@@H](C=C(CO)[C@@H](O)[C@]2(O)[C@H]1OC(=O)c1ccc2ccccc2c1)[C@H]1[C@@H](C[C@H]3C)C1(C)C [Compound 23, 3-(2-Naphthoyl)ingenol] | >6153 | CC50 at 3 days [3]: > 2 µM; activation of green fluorescent protein (GFP) expression [2]: comparable potency
